Laboratory results as given in ChEMBL document CHEMBL5046217, “Discovery of New Imidazo[2,1-b]thiazole Derivatives as Potent Pan-RAF Inhibitors with Promising In Vitro and In Vivo Anti-melanoma Activity” (J Med Chem, 2021).
pIC50: −log10 of the molar value.

Columns and labels:
[1] = molecular target: Serine/threonine-protein kinase B-raf (Homo sapiens, UniProt P15056, V600E); experiment: Inhibition of human BRAF V600E mutant using myelin basic protein as substrate in presence of [gamma-33P]ATP incubated for 40 mins by scintillation counting method
Outline: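 Radiometric kinase assay run at Reaction Biology. Kinase (5−10 mU) in 25 mM Tris pH 7.5, 0.02 mM EGTA, 10 mM magnesium acetate with 0.66 mg/mL myelin basic protein and [γ-33P]ATP at 1 μM ATP. Reaction started with Mg-ATP and run 40 min at room temperature, then stopped with 3% phosphoric acid. Spotted on P30 filtermat, washed, scintillation counted.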

M14 [2] = experiment: Antiproliferative activity against human M14 cells assessed as total growth inhibition measured after 48 hrs by SRB assay; conditions: M14, 48 h
[3] = molecular target: RAF proto-oncogene serine/threonine-protein kinase (Homo sapiens, UniProt P04049); experiment: Inhibition of human wild type CRAF using myelin basic protein as substrate in presence of [gamma-33P]ATP incubated for 40 mins by scintillation counting method
Chain of RAF proto-oncogene serine/threonine-protein kinase (P04049 whole entry): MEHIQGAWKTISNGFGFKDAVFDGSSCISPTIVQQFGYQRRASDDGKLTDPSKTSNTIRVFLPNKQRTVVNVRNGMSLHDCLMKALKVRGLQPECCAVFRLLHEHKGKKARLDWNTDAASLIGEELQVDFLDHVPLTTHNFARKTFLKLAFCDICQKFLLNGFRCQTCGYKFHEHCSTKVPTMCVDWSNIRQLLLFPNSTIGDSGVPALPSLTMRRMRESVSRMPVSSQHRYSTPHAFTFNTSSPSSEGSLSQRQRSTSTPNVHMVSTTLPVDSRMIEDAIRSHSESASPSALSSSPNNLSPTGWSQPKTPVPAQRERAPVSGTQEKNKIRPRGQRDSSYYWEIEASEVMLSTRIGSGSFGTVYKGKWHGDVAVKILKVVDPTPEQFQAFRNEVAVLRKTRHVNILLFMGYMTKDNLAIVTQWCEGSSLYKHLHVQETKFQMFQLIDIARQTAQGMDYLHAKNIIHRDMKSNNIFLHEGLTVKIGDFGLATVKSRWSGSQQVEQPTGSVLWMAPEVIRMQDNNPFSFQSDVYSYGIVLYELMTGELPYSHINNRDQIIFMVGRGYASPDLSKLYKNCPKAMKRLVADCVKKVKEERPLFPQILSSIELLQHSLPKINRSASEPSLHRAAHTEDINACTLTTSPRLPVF

[4] = molecular target: T1, Receptor-type tyrosine-protein kinase FLT3 (Homo sapiens, UniProt P36888); experiment: Inhibition of FLT3 (unknown origin) incubated for 1 hr by qPCR analysis
T1 sequence (P36888 whole entry): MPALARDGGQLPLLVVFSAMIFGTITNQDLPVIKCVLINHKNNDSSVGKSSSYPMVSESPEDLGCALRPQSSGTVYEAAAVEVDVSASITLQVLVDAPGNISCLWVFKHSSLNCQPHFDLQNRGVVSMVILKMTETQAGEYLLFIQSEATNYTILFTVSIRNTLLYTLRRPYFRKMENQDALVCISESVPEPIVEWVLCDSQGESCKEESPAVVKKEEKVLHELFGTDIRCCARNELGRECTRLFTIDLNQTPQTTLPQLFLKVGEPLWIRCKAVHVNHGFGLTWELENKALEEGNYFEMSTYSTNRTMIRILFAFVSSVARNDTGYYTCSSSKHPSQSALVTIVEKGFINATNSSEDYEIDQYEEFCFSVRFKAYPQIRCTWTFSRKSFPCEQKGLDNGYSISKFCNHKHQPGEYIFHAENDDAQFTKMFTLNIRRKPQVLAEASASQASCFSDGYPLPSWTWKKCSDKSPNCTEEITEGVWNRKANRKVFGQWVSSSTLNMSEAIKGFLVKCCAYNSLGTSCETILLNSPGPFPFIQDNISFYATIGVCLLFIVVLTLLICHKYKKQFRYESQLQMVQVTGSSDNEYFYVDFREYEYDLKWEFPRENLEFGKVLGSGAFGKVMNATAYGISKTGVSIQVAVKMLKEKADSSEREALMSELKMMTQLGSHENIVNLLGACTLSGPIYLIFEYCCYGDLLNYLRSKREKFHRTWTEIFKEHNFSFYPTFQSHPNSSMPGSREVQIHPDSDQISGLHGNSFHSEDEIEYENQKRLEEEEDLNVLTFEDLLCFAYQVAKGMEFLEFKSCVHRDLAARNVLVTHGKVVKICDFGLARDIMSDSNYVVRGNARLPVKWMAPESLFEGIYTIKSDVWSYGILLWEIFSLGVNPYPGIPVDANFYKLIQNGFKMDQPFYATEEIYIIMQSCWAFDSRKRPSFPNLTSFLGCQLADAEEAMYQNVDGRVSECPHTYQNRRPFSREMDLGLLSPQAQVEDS
Outline: (§1)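 Competition binding assay. Kinases were either T7-phage-tagged (grown in an E. coli BL21-derived host) or expressed in HEK-293 cells and DNA-tagged. […] Bound kinase was eluted with non-biotinylated ligand and quantified by qPCR.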

[5] = Cytotoxicity against human L132 cells assessed as cell growth inhibition incubated for 48 hrs by MTT assay; type: toxicity, cell-based
UACC-257 [6] = experiment: Antiproliferative activity against human UACC-257 cells assessed as total growth inhibition measured after 48 hrs by SRB assay; conditions: UACC-257, 48 h
NSCLC [7] = experiment: cells; conditions: Homo sapiens, 48 h, read-out: INH
[8] = molecular target: Mitogen-activated protein kinase kinase kinase 20 (Homo sapiens, UniProt Q9NYL2); experiment: Inhibition of ZAK (unknown origin) incubated for 1 hr by qPCR analysis; outline: as §1
Chain of Mitogen-activated protein kinase kinase kinase 20 (Q9NYL2 whole entry): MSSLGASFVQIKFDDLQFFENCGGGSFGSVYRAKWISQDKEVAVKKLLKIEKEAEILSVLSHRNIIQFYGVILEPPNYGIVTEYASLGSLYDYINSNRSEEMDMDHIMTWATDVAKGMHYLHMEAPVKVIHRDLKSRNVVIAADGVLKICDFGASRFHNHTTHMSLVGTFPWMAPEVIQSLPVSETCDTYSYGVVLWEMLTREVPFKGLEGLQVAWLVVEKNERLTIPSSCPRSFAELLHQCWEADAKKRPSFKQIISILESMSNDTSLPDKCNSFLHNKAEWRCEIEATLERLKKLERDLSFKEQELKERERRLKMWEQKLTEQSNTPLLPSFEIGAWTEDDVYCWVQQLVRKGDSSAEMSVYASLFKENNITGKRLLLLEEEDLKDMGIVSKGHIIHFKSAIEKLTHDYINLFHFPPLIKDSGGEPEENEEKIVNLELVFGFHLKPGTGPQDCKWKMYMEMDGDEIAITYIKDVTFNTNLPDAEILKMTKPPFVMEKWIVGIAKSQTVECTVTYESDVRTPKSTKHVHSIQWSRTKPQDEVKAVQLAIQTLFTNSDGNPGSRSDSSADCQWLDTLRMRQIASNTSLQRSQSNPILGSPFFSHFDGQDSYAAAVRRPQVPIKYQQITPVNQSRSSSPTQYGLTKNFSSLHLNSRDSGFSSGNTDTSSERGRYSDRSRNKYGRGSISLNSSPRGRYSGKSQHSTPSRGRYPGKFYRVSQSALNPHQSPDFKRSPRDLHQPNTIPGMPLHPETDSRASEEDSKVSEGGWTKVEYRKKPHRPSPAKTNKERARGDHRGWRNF

[9] = molecular target: Homeodomain-interacting protein kinase 1 (Homo sapiens, UniProt Q86Z02); experiment: Inhibition of HIPK1 (unknown origin) incubated for 1 hr by qPCR analysis; outline: as §1
Chain of Homeodomain-interacting protein kinase 1 (Q86Z02 whole entry): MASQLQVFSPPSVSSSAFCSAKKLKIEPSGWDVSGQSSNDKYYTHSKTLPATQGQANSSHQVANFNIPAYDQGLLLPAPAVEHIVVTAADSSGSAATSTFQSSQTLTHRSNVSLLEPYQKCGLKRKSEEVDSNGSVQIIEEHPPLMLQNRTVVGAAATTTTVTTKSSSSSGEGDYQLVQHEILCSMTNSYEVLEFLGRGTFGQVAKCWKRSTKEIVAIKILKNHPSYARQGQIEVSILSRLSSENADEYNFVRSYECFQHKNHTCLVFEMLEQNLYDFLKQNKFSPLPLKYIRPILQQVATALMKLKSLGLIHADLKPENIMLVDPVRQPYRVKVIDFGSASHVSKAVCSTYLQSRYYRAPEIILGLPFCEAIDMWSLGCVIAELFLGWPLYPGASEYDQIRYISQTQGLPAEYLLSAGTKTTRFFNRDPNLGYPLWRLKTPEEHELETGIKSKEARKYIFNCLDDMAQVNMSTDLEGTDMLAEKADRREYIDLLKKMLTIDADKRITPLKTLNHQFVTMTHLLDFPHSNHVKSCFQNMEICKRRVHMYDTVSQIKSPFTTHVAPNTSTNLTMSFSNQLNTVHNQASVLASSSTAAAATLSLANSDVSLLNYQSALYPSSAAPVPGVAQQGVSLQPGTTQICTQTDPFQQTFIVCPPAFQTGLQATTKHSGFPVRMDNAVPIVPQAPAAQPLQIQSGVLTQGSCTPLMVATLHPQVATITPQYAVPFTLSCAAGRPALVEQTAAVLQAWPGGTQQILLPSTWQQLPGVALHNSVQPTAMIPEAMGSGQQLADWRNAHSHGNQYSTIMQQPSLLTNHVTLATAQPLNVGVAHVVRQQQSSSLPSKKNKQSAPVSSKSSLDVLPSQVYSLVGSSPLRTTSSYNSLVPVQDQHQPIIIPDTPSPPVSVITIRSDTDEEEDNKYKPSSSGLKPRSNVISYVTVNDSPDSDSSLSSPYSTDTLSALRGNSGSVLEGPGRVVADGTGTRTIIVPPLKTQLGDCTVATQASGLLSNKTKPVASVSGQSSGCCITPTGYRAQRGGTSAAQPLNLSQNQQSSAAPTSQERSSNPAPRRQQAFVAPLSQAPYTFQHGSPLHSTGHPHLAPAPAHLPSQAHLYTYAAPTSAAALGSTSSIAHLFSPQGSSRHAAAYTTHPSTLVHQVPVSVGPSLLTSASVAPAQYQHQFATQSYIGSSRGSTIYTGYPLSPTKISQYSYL

[10] = test system: Panel CNS (Carcinoma cell lines); experiment: Antiproliferative activity against human Panel CNS (Carcinoma cell lines) assessed as cell growth inhibition measured after 48 hrs by SRB assay
[11] = test system: Panel renal (Carcinoma cell lines); experiment: Antiproliferative activity against human Panel renal (Carcinoma cell lines) assessed as cell growth inhibition measured after 48 hrs by SRB assay
M14 [12] = experiment: Antiproliferative activity against human M14 cells assessed as cell growth inhibition measured after 48 hrs by SRB assay; conditions: M14, 48 h
[13] = molecular target: Tyrosine-protein kinase ABL1 (Homo sapiens, UniProt P00519); experiment: Inhibition of ABL1 (unknown origin) incubated for 1 hr by qPCR analysis
Chain of Tyrosine-protein kinase ABL1 (P00519 whole entry): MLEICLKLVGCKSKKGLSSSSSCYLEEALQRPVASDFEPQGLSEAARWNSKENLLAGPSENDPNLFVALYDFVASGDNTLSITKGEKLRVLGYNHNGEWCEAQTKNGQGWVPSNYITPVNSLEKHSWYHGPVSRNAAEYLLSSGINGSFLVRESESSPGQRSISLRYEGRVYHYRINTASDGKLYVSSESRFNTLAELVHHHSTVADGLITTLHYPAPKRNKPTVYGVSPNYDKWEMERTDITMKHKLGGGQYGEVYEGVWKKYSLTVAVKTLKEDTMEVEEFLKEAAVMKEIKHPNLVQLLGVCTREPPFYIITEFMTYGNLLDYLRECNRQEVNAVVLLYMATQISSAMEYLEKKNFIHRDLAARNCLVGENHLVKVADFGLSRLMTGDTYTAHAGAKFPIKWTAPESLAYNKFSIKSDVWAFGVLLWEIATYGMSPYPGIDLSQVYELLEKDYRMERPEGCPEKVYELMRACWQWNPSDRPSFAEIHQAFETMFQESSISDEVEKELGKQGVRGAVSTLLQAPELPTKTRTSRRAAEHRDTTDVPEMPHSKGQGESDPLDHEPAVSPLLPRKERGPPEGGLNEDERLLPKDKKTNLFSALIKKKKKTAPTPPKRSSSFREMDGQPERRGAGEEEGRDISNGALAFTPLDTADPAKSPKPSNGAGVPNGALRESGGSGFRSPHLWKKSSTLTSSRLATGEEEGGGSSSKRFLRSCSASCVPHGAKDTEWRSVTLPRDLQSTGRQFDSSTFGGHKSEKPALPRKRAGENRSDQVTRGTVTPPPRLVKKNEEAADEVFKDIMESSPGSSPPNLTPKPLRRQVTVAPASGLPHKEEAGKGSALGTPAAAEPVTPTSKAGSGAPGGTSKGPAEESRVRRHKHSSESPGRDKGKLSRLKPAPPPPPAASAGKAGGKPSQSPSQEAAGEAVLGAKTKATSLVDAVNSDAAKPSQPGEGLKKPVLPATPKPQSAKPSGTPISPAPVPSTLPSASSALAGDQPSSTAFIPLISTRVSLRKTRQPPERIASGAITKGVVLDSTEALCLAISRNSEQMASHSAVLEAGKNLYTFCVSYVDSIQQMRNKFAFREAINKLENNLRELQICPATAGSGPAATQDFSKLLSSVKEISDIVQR

NSCLC [14] = experiment: Antiproliferative activity against human NSCLC cell line assessed as cell growth inhibition measured after 48 hrs by SRB assay
[15] = test system: Panel leukemia (Carcinoma cell lines); experiment: Antiproliferative activity against human Panel leukemia (Carcinoma cell lines) assessed as cell growth inhibition measured after 48 hrs by SRB assay
[16] = molecular target: BDNF/NT-3 growth factors receptor (Homo sapiens, UniProt Q16620); experiment: Inhibition of NTRK2 (unknown origin) incubated for 1 hr by qPCR analysis
Chain of BDNF/NT-3 growth factors receptor (Q16620 whole entry): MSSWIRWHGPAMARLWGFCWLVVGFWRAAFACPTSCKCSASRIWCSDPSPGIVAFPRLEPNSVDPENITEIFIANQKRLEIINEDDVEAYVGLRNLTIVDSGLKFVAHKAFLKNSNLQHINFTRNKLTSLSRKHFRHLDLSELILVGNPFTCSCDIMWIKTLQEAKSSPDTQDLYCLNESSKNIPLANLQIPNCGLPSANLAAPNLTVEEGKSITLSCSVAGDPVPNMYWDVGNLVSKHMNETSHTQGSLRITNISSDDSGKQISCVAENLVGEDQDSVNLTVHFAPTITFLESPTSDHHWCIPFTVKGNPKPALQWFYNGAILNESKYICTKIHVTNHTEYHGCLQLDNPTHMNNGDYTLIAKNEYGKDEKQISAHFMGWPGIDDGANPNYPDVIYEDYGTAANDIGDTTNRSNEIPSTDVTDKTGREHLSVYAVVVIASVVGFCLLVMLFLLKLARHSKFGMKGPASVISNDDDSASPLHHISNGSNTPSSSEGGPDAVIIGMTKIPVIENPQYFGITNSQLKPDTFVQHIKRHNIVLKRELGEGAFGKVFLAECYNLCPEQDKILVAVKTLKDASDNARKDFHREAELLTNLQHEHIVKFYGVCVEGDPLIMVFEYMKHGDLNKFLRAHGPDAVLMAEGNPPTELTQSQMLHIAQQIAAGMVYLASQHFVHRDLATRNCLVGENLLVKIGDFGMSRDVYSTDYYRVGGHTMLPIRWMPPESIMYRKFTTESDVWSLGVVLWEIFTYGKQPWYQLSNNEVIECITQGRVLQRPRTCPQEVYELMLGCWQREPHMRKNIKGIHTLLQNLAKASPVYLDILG

Malme-3M [17] = experiment: Antiproliferative activity against human Malme-3M cells assessed as total growth inhibition measured after 48 hrs by SRB assay
[18] = molecular target: Serine/threonine-protein kinase/endoribonuclease IRE1 (Homo sapiens, UniProt O75460); experiment: Inhibition of ERN1 (unknown origin) incubated for 1 hr by qPCR analysis; outline: as §1
[19] = molecular target: Mitogen-activated protein kinase 8 (Homo sapiens, UniProt P45983); experiment: Inhibition of MAPK8 (unknown origin) incubated for 1 hr by qPCR analysis; outline: as §1
Chain of Mitogen-activated protein kinase 8 (P45983 whole entry): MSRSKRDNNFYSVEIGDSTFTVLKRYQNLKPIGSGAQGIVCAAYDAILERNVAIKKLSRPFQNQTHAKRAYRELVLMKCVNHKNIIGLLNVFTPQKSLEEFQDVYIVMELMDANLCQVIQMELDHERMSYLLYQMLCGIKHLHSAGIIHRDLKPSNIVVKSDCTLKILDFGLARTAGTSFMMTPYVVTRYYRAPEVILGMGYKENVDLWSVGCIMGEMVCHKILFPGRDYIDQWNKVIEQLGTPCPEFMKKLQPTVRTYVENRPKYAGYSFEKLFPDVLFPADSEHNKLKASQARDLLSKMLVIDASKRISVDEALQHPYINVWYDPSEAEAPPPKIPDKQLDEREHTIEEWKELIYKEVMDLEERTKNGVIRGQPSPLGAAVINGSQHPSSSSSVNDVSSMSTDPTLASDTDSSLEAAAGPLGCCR

UACC-257 [20] = experiment: Antiproliferative activity against human UACC-257 cells assessed as cell growth inhibition measured after 48 hrs by SRB assay; conditions: UACC-257, 48 h
SK-MEL-2 = experiment: Antiproliferative activity against human SK-MEL-2 cells assessed as total growth inhibition measured after 48 hrs by SRB assay; conditions: SK-MEL-2, 48 h
[21] = test system: Panel melanoma (Carcinoma cell lines); experiment: cells; conditions: Homo sapiens, 48 h, read-out: INH
[22] = test system: Panel CNS (Carcinoma cell lines); experiment: cells; conditions: Homo sapiens, 48 h, read-out: INH
MDA-MB-435 = experiment: Antiproliferative activity against human MDA-MB-435 cells assessed as total growth inhibition measured after 48 hrs by SRB assay; conditions: MDA-MB-435, 48 h
SK-MEL-28 = experiment: Antiproliferative activity against human SK-MEL-28 cells assessed as total growth inhibition measured after 48 hrs by SRB assay; conditions: SK-MEL-28, 48 h
Malme-3M [23] = experiment: Antiproliferative activity against human Malme-3M cells assessed as cell growth inhibition measured after 48 hrs by SRB assay

O=S(=O)(NCCCNc1nccc(-c2c(-c3cccc(O)c3)nc3sccn23)n1)c1cccc(F)c1
pIC50 [1]: 9.01 | TGI (M14 [2]): 10.2 µM | pIC50 [3]: 8.30 | pIC50 [4]: 5.83 | IC50 at 48 h [5]: 56.3 µM | TGI (UACC-257 [6]): > 100 µM | inhibition at 10 µM (NSCLC [7]): 83.1% | pIC50 [8]: 4.99 | pIC50 [9]: 5.31 | pIC50 [10]: 5.50 | pIC50 [11]: 5.53 | pIC50 (M14 [12]): 5.60 | pIC50 [13]: 4.87 | pIC50 (NSCLC [14]): 5.59 | pIC50 [15]: 5.69 | pIC50 [16]: 4.99 | TGI (Malme-3M [17]): 7.86 µM | pIC50 [18]: 4.99 | pIC50 [19]: 5.73 | pIC50 (UACC-257 [20]): 5.55 | TGI (SK-MEL-2): 6.57 µM | inhibition at 10 µM [21]: 101% | inhibition at 10 µM [22]: 83.1% | TGI (MDA-MB-435): 6.51 µM | TGI (SK-MEL-28): 6.86 µM | pIC50 (Malme-3M [23]): 5.59
